Test results as given in ChEMBL document CHEMBL1151770, “Cespihypotins Q-V, verticillene diterpenoids from Cespitularia hypotentaculata” (2008).

Legend:
WiDr = assay: Cytotoxicity against human WiDr cells by MTT assay; assay type: functional; details: read-out: ED50 (the source's name)
In short: (§1)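 Cells grown in serum-supplemented RPMI-1640 at 37 °C, 5% CO2. Seeded at 2880 cells/well for 4 h, then samples added at 1, 10, 20 and 40 µg/mL and incubated 3 days at 37 °C. MTT added for 5 h, formazan dissolved in DMSO, absorbance read at 550 nm. ED50 is the concentration giving 50% reduction of absorbance relative to untreated cells.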

Daoy = assay: Cytotoxicity against human Daoy cells by MTT assay; assay type: functional; details: read-out: ED50 (the source's name); in short: as §1

SMILES | EC50 (WiDr) [µM] | EC50 (Daoy) [µM]
C=C1CC[C@@H]2CC[C@]34O[C@@]3(C2(C)C)[C@@](O)(C/C(C)=C/C(=O)C1)O[C@H]4OC | 54 | 40
C=C1CC[C@@H]2CCC3=C(C2(C)C)[C@@](OC)(C/C(C)=C/[C@@H](O)C1)O[C@H]3OC [CESPIHYPOTIN Q] | > 55 | > 55
C=C1CC[C@@H]2CCC3=C([C@@H](C/C(C)=C/C(=O)C1)OC3=O)C2(C)C [CESPIHYPOTIN R] | 50 | > 55
C=C1CC[C@@H]2CCC(=O)[C@@](O)([C@@H](O)C/C(C)=C/C(=O)C1)C2(C)C [CESPIHYPOTIN T] | 7.5 | 9.3
C=C1CC[C@@H]2CCC3=C([C@@H](C[C@]4(C)O[C@H]4[C@@H](O)C1)OC3=O)C2(C)C [CESPIHYPOTIN U] | > 60 | > 60
C=C1CC[C@@H]2CCC3=C(C2(C)C)[C@](O)(C/C(C)=C/[C@@H](O)C1)OC3=O [CESPIHYPOTIN V] | > 60 | 60
CO[C@@]12[C@H](COC(N)=O)C3=C(C(=O)C(C)=C(N)C3=O)N1C[C@@H]1N[C@@H]12 [MITOMYCIN] | 0.18 | 0.21
